Screening results from PubChem.
Rows were chosen to be rich in hits. Some 2.2% of all compounds tested hit in one or more screens of this group.
RBBP9 inhibitor = blocks human serine hydrolase RBBP9 | recombinant RBBP9, FP-Rh probe fluorescence polarization | 0.2% of 220,000 active | inhibition, % at 7.94 µM;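 active = inhibition above the campaign mean of all tested compounds plus 3 SD, cut at about 14% in these data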
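Test system: recombinant human RBBP9. Quantity: 2.5 µM RBBP9 dispensing solution, before mixing. Detection: FP readout at 525/598 nm. Reagent: Serine-hydrolase probe FP-Rh, 375 nM pre-mixing. Measure: % inhibition. Control set: DMSO-treated enzyme wells and wells lacking RBBP9. Buffer or medium: Tris-NaCl-Pluronic buffer, pH 8.0. Times: preincubation 30 min plus labeling 45 min at 25 °C.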
Wee1 stabilizer = blocks degradation of human Wee1 kinase. reporter increase, % at 5 µM. 1.2% of 220,000 active. HeLa Luc-Wee1K328M stability, luciferase luminescence; 100% = proteasome inhibitor MG132 effect;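 active = activation above the mean of all tested compounds plus 3 SD, set per screening run, cut at about 8.8% in these data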;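 note: cells exposed to compound for 20 h before luminescence read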
Redox H2O2 prof = compounds producing H2O2 with reducing agent – biochemical, NIH compound library profiling, artefact control for MLSCN library redox annotation, primary screen; DTT-dependent redox cycling H2O2, phenol red/HRP absorbance; 100% = 100 µM peroxide control, 0% = buffer; activation, % at 10 µM; 0.03% of 200,000 active;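 active = activation of at least 50% relative to the plate's high and low controls in the primary single-dose screen; inactive = activation below 50%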;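 note: compound incubated with DTT at 0.8 mM final as the reducing agent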
PKD1 inh = blocks activity of human protein kinase D1. Q15139. PKD1 kinase fluorescence polarization assay. inhibition, % (no concentration beside the values). 0.056% of 200,000 active. AID 797; in the data active = inhibition above about 50%
Arbovirus anti = antivirals against arbovirus infection; arbovirus infection cell-based antiviral screen; inhibition, % at 10 µM; 0.37% of 200,000 active; AID 1251; in the data active = inhibition above about 30%
p97 ATPase inh = blocks human p97 ATPase activity | AID 1481 | 0.42% of 220,000 active | recombinant p97 ATPase, Kinase-Glo ATP luminescence, 3 h | P55072 | inhibition, % at 8 µM; in the data active = inhibition above about 15%
Target sequence (P55072 whole entry, looked up): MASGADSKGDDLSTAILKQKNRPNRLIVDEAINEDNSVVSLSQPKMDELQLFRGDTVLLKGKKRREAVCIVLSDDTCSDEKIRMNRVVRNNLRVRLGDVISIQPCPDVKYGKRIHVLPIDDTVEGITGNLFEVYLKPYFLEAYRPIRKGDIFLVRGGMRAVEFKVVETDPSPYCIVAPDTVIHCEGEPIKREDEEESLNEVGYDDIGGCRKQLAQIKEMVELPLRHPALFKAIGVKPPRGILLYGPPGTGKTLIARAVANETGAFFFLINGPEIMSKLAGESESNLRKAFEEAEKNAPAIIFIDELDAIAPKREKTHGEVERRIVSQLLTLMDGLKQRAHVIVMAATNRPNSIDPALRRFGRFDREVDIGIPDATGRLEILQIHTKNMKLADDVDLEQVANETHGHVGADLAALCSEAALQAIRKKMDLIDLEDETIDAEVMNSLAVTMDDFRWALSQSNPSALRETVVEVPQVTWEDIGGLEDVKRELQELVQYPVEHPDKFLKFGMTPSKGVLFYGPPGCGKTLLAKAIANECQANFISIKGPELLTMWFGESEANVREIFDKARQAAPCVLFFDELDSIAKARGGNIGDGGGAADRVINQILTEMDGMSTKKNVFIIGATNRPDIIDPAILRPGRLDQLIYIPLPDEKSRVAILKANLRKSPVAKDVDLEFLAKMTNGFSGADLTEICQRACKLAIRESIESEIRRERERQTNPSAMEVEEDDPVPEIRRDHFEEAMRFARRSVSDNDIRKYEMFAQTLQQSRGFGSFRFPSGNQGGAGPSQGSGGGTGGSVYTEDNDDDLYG
Wee1 degr conf = confirmation of human Wee1 degradation inhibitors; HeLa Luc-Wee1K328M degradation, luminescence; vehicle 0%, proteasome-blocked wells 100%; 4% of 1,100 active; activation, % at 5 µM; shares compounds with Wee1 stabilizer; AID 1410; in the data active = activation above about 8.9%
Large screens that a line does not name were inactive (follow-up assays come after a bar, where shown).

O=C(Nc1nnc(-c2ccncc2)o1)c1ccccc1	Wee1 stabilizer 22.0 | Wee1 degr conf inactive
CC1=C(C)CS(=O)N(S(=O)(=O)c2ccccc2)C1 (stereo unspecified)	Wee1 stabilizer 11.1 | Wee1 degr conf inactive
Cc1c(Cl)cccc1NC(=O)CCCn1nc([N+](=O)[O-])cc1C	Wee1 stabilizer 15 | Wee1 degr conf inactive
CC(=O)c1sc(NC(=O)c2ccccc2F)nc1-c1ccccc1	Wee1 stabilizer 14 | Wee1 degr conf inactive
Nc1nnc(SCc2ccc(F)cc2)n1-c1ccccc1	none
CCOC(=O)C(C)Sc1nc2c(c(=O)[nH]c(=O)n2C)n1C/C=C(/C)Cl (stereo unspecified)	Wee1 stabilizer 11.8 | Wee1 degr conf inactive
COc1cccc(-c2cc(C(F)(F)F)n3nc(C(=O)Nc4c(C)n(C)n(-c5ccccc5)c4=O)cc3n2)c1	none
O=C1CC(C(=O)Nc2ccccc2)N=C(N2CCOCC2)N1 (stereo unspecified)	Wee1 stabilizer 11 | Wee1 degr conf inactive
COCC(=O)Nc1nc2n(n1)C(c1ccc(OC)cc1)CC(c1ccc(OC)cc1)N2 (stereo unspecified)	none
C=CCn1nnc2sc3c(c2c1=O)CCC(C)C3 (stereo unspecified)	none
CCCCOC(=O)CCc1c(C)n[nH]c1C	Wee1 stabilizer 12 (no result: Redox H2O2 prof, PKD1 inh, Arbovirus anti) | Wee1 degr conf inactive
Clc1cccc(NCc2ccccc2)n1	Wee1 stabilizer 27 | Wee1 degr conf inactive
CCN(CC)S(=O)(=O)c1ccc(O)c(NS(=O)(=O)c2ccccc2F)c1	none
CCCS(=O)(=O)N1CCN(S(=O)(=O)c2ccccc2[N+](=O)[O-])CC1	Wee1 stabilizer 11 | Wee1 degr conf inactive
NNC(=O)c1ccc(COc2ccc3ccccc3c2)cc1	Wee1 stabilizer 15 (no result: Redox H2O2 prof, PKD1 inh, Arbovirus anti) | Wee1 degr conf inactive
COc1cccc(CC(=O)Nc2nc3ccccc3[nH]2)c1	Wee1 stabilizer 12 | Wee1 degr conf inactive
CC1CCc2c(sc3ncn(N)c(=N)c23)C1 (stereo unspecified)	none (no result: Redox H2O2 prof, PKD1 inh, Arbovirus anti)
COc1cc(C(=O)Nc2nc3ccccc3[nH]2)ccc1OC(F)F	Wee1 stabilizer 12 (no result: Redox H2O2 prof, PKD1 inh, Arbovirus anti) | Wee1 degr conf inactive
CN(C)c1ccc(C(CNS(=O)(=O)c2ccc(F)c(F)c2)c2c[nH]c3ccccc23)cc1 (stereo unspecified)	Wee1 stabilizer 11.5 | Wee1 degr conf inactive
COCC(=O)Nc1c(C(=O)Nc2ccc3c(c2)OCCO3)oc2ccccc12	Wee1 stabilizer 11.8 | Wee1 degr conf inactive
Cc1ccc(/C(N)=N/OC(=O)c2ccco2)cc1	none
O=C(O)C1CC(=O)N(CCc2ccccc2)C1 (stereo unspecified)	none
CN(C)C(=S)Nc1ccc2c(c1)OCCO2	none (no result: Redox H2O2 prof, PKD1 inh, Arbovirus anti)
CCNC(=S)NNC(=O)c1cc(C2CC2)nc2ccccc12	none
COc1ccc(CC(=O)Nc2nc3ccccc3[nH]2)cc1	none (no result: Redox H2O2 prof, PKD1 inh, Arbovirus anti)
O=C(NC1CCCCCC1)C1Cc2ccccc2CN1C(=O)c1ccco1 (stereo unspecified)	Wee1 stabilizer 21.3 | Wee1 degr conf inactive
C=CCNCCCOc1ccc(C(C)(C)c2ccccc2)cc1	Wee1 stabilizer 13 | Wee1 degr conf inactive
c1ccc(-n2cnnc2SCc2cn3ccsc3n2)cc1	Wee1 stabilizer 13.0 | Wee1 degr conf inactive
C=CCn1c(C(C)NC(=O)c2cccc(C)c2)n[nH]c1=S (stereo unspecified)	none
Cc1ccc(NC(=O)Nc2ccc(F)c(Cl)c2)cc1	none
CC12CCC(C(=O)NCc3ccc4c(c3)OCO4)(C(=O)C1=O)C2(C)C (stereo unspecified)	none
Cc1occc1C(=O)NCCCCc1ccccc1	none
COc1cc(/C=N/NC(=O)CSc2ccccn2)ccc1OC(C)C	none (no result: Redox H2O2 prof, PKD1 inh, Arbovirus anti)
O=C(CCn1c(=O)oc2ccccc21)NCCC1=CCCCC1	Wee1 stabilizer 17.3 (no result: Redox H2O2 prof, PKD1 inh, Arbovirus anti) | Wee1 degr conf inactive
Cc1cc(Nc2ccccc2)nc(NCc2ccccc2)n1	none
O=C(Nc1ccc(Oc2cccnc2)cc1)c1ccccc1F	none
CNC(=S)Nc1ccc2[nH]c(=O)[nH]c2c1	none
COc1c(Cl)cc(Cl)cc1/C=C/C(=O)c1ccc(NC(=O)c2cccs2)cc1	none
Cc1cccc(NC(=O)c2ccc(NCC3CCCO3)c([N+](=O)[O-])c2)n1 (stereo unspecified)	Wee1 stabilizer 11.3 | Wee1 degr conf inactive
CC(C(=O)Nc1ccc2c(c1)OCO2)N(c1ccc(Cl)cc1)S(C)(=O)=O (stereo unspecified)	none
O=C(NC1CCCCC1)NC1CC2CCC(C1)N2C(=O)NC1CCCCC1 (stereo unspecified)	Wee1 stabilizer 15.4 | Wee1 degr conf inactive
Cc1cc(Br)ccc1OCCCCN1CCC(C)CC1	none
COc1ccc2c(CC(=O)Nc3ccc(OC)nc3)coc2c1	none
CCCC(C)C(=O)OCC(=O)NCc1ccc(OC)c(OC)c1 (stereo unspecified)	Wee1 stabilizer 13.8 | Wee1 degr conf inactive
Cc1cccc(N2CC(C(=O)O)CC2=O)c1 (stereo unspecified)	none
O=C(CSc1nnc(Cc2ccccc2)n1-c1ccccc1)NNC(=O)Cc1ccccc1	Wee1 stabilizer 16.9 | Wee1 degr conf inactive
CCS(=O)(=O)N1CCN(c2ccc([N+](=O)[O-])c(NCC3CCCO3)c2)CC1 (stereo unspecified)	Wee1 stabilizer 12 | Wee1 degr conf inactive
CC1(C)Oc2ccc(NC(=O)c3ccco3)cc2O1	Wee1 stabilizer 13 | Wee1 degr conf inactive
CC(C)N(Cc1ccccc1)C(=O)CSc1nccn1C	Wee1 stabilizer 11.9 | Wee1 degr conf inactive
CCn1c(O)c(C=Nc2ccccc2)oc1=S	Wee1 stabilizer 14 | Wee1 degr conf inactive
O=S(=O)(c1ccc2c(c1)OCCO2)N1CCN(Cc2ccc3c(c2)OCO3)CC1	none
CC(C)[C@H](NC(=O)c1ccco1)C(=O)OCC(=O)N1CC(=O)Nc2ccccc21	Wee1 stabilizer 14.0 | Wee1 degr conf inactive
CCOC(=O)c1ccc2ncc(-c3ccccc3)nc2c1	Wee1 stabilizer 18 | Wee1 degr conf inactive
Fc1ccc(Oc2nccc(-c3ccc(Cl)cc3)n2)cc1	none
O=C(O)C1c2ccccc2C(=O)N(Cc2ccc(F)cc2)C1c1ccncc1 (stereo unspecified)	none (no result: Redox H2O2 prof, PKD1 inh, Arbovirus anti)
Cc1nc2ccccc2c2c1C(=O)NC2=O	none (no result: Redox H2O2 prof, PKD1 inh, Arbovirus anti)
